Assays:
Type in all cases: functional
SF-268 = test: Anticancer activity against human SF268 cells assessed as cell growth promotion at 10^-5 M after 48 hrs by SRB assay relative to control
SF-295 = test: Anticancer activity against human SF295 cells assessed as cell growth promotion at 10^-5 M after 48 hrs by SRB assay relative to control
SF-539 = test: Anticancer activity against human SF539 cells assessed as cell growth promotion at 10^-5 M after 48 hrs by SRB assay relative to control
SNB-19 = test: Anticancer activity against human SNB19 cells assessed as cell growth promotion at 10^-5 M after 48 hrs by SRB assay relative to control
U-251 = test: Anticancer activity against human U251 cells assessed as cell growth promotion at 10^-5 M after 48 hrs by SRB assay relative to control
LOX IMVI = test: Anticancer activity against human LOXIMVI cells assessed as cell growth promotion at 10^-5 M after 48 hrs by SRB assay relative to control
Malme-3M = test: Anticancer activity against human MALME-3M cells assessed as cell growth promotion at 10^-5 M after 48 hrs by SRB assay relative to control
CCRF-CEM = test: Anticancer activity against human CCRF-CEM cells assessed as cell growth promotion at 10^-5 M after 48 hrs by SRB assay relative to control
M14 = test: Anticancer activity against human M14 cells assessed as cell growth promotion at 10^-5 M after 48 hrs by SRB assay relative to control
MDA-MB-435 = test: Anticancer activity against human MDA-MB-435 cells assessed as cell growth promotion at 10^-5 M after 48 hrs by SRB assay relative to control
SK-MEL-28 = test: Anticancer activity against human SK-MEL-28 cells assessed as cell growth promotion at 10^-5 M after 48 hrs by SRB assay relative to control
SK-MEL-5 = test: Anticancer activity against human SK-MEL-5 cells assessed as cell growth promotion at 10^-5 M after 48 hrs by SRB assay relative to control
UACC-257 = test: Anticancer activity against human UACC257 cells assessed as cell growth promotion at 10^-5 M after 48 hrs by SRB assay relative to control
UACC-62 = test: Anticancer activity against human UACC62 cells assessed as cell growth promotion at 10^-5 M after 48 hrs by SRB assay relative to control
IGROV-1 = test: Anticancer activity against human IGROV1 cells assessed as cell growth promotion at 10^-5 M after 48 hrs by SRB assay relative to control
OVCAR-3 = test: Anticancer activity against human OVCAR3 cells assessed as cell growth promotion at 10^-5 M after 48 hrs by SRB assay relative to control
OVCAR-5 = test: Anticancer activity against human OVCAR5 cells assessed as cell growth promotion at 10^-5 M after 48 hrs by SRB assay relative to control
OVCAR-8 = test: Anticancer activity against human OVCAR8 cells assessed as cell growth promotion at 10^-5 M after 48 hrs by SRB assay relative to control
NCI/ADR-RES = test: Anticancer activity against human NCI/ADR-RES cells assessed as cell growth promotion at 10^-5 M after 48 hrs by SRB assay relative to control
786-0 = test: Anticancer activity against human 786-0 cells assessed as cell growth promotion at 10^-5 M after 48 hrs by SRB assay relative to control
ACHN = test: Anticancer activity against human ACHN cells assessed as cell growth promotion at 10^-5 M after 48 hrs by SRB assay relative to control
CAKI-1 = test: Anticancer activity against human Caki1 cells assessed as cell growth promotion at 10^-5 M after 48 hrs by SRB assay relative to control
RXF 393 = test: Anticancer activity against human RXF393 cells assessed as cell growth promotion at 10^-5 M after 48 hrs by SRB assay relative to control
SN12C = test: Anticancer activity against human SN12C cells assessed as cell growth promotion at 10^-5 M after 48 hrs by SRB assay relative to control
TK-10 = test: Anticancer activity against human TK10 cells assessed as cell growth promotion at 10^-5 M after 48 hrs by SRB assay relative to control
UO-31 = test: Anticancer activity against human UO31 cells assessed as cell growth promotion at 10^-5 M after 48 hrs by SRB assay relative to control
PC-3 = test: Anticancer activity against human PC3 cells assessed as cell growth promotion at 10^-5 M after 48 hrs by SRB assay relative to control
DU-145 = test: Anticancer activity against human DU145 cells assessed as cell growth promotion at 10^-5 M after 48 hrs by SRB assay relative to control
MCF7 = test: Anticancer activity against human MCF7 cells assessed as cell growth promotion at 10^-5 M after 48 hrs by SRB assay relative to control
HL-60(TB) = test: Anticancer activity against human HL-60(TB) cells assessed as cell growth promotion at 10^-5 M after 48 hrs by SRB assay relative to control
In short: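 NCI-60 single-dose screen: compound at 10^-5 M, 48 h at 37 °C, 5% CO2; cells grown in RPMI 1640 with 5% FBS and 2 mM L-glutamine, pre-incubated 24 h before dosing. Adherent cells fixed with cold TCA; endpoint is sulforhodamine B protein staining. Percent growth of treated cells is reported relative to untreated control.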

K562 = test: Anticancer activity against human K562 cells assessed as cell growth promotion at 10^-5 M after 48 hrs by SRB assay relative to control
MOLT-4 = test: Anticancer activity against human MOLT4 cells assessed as cell growth promotion at 10^-5 M after 48 hrs by SRB assay relative to control
MDA-MB-231 = test: Anticancer activity against human MDA-MB-231 cells assessed as cell growth promotion at 10^-5 M after 48 hrs by SRB assay relative to control
MDA-MB-468 = test: Anticancer activity against human MDA-MB-468 cells assessed as cell growth promotion at 10^-5 M after 48 hrs by SRB assay relative to control
[1] = Anticancer activity against human […] cells assessed as cell growth promotion at 10^-5 M after 48 hrs by SRB assay relative to control
SR = test: Anticancer activity against human SR cells assessed as cell growth promotion at 10^-5 M after 48 hrs by SRB assay relative to control
A549 = test: Anticancer activity against human A549 cells assessed as cell growth promotion at 10^-5 M after 48 hrs by SRB assay relative to control
EKVX = test: Anticancer activity against human EKVX cells assessed as cell growth promotion at 10^-5 M after 48 hrs by SRB assay relative to control
HOP-62 = test: Anticancer activity against human HOP62 cells assessed as cell growth promotion at 10^-5 M after 48 hrs by SRB assay relative to control
NCI-H226 = test: Anticancer activity against human NCI-H226 cells assessed as cell growth promotion at 10^-5 M after 48 hrs by SRB assay relative to control
NCI-H23 = test: Anticancer activity against human NCI-H23 cells assessed as cell growth promotion at 10^-5 M after 48 hrs by SRB assay relative to control
NCI-H322M = test: Anticancer activity against human NCI-H322M cells assessed as cell growth promotion at 10^-5 M after 48 hrs by SRB assay relative to control
COLO 205 = test: Anticancer activity against human COLO205 cells assessed as cell growth promotion at 10^-5 M after 48 hrs by SRB assay relative to control
HCC 2998 = test: Anticancer activity against human HCC2998 cells assessed as cell growth promotion at 10^-5 M after 48 hrs by SRB assay relative to control
HCT-116 = test: Anticancer activity against human HCT116 cells assessed as cell growth promotion at 10^-5 M after 48 hrs by SRB assay relative to control
HCT-15 = test: Anticancer activity against human HCT15 cells assessed as cell growth promotion at 10^-5 M after 48 hrs by SRB assay relative to control
HT-29 = test: Anticancer activity against human HT-29 cells assessed as cell growth promotion at 10^-5 M after 48 hrs by SRB assay relative to control
KM12 = test: Anticancer activity against human KM12 cells assessed as cell growth promotion at 10^-5 M after 48 hrs by SRB assay relative to control

Compound: Brc1cccc(/C=C/c2nc3ccccc3nc2SCc2nc3ccccc3[nH]2)c1
- Activity (SF-268): 94.82%
- Activity (SF-295): 100%
- Activity (SF-539): 101%
- Activity (SNB-19): 94.19%
- Activity (U-251): 90.27%
- Activity (LOX IMVI): 91.83%
- Activity (Malme-3M): 86.98%
- Activity (CCRF-CEM): 99.77%
- Activity (M14): 102%
- Activity (MDA-MB-435): 90.95%
- Activity (SK-MEL-28): 86.57%
- Activity (SK-MEL-5): 96.24%
- Activity (UACC-257): 93.79%
- Activity (UACC-62): 79.86%
- Activity (IGROV-1): 101%
- Activity (OVCAR-3): 92.52%
- Activity (OVCAR-5): 94.9%
- Activity (OVCAR-8): 97.32%
- Activity (NCI/ADR-RES): 89.75%
- Activity (786-0): 95.67%
- Activity (ACHN): 102%
- Activity (CAKI-1): 69.32%
- Activity (RXF 393): 105%
- Activity (SN12C): 88.36%
- Activity (TK-10): 103%
- Activity (UO-31): 63.7%
- Activity (PC-3): 125%
- Activity (DU-145): 97.76%
- Activity (MCF7): 61.74%
- Activity (HL-60(TB)): 96.53%
- Activity (K562): 79.2%
- Activity (MOLT-4): 84.4%
- Activity (MDA-MB-231): 93.29%
- Activity (MDA-MB-468): 101%
- Activity [1]: 108%
- Activity (SR): 97.29%
- Activity (A549): 100%
- Activity (EKVX): 79.01%
- Activity (HOP-62): 97.73%
- Activity (NCI-H226): 96.35%
- Activity (NCI-H23): 93.86%
- Activity (NCI-H322M): 95.01%
- Activity (COLO 205): 119%
- Activity (HCC 2998): 99.44%
- Activity (HCT-116): 78.83%
- Activity (HCT-15): 101%
- Activity (HT-29): 94.19%
- Activity (KM12): 90.27%

Source: ChEMBL document CHEMBL1781959, “Synthesis and in vitro antitumor activity of substituted quinazoline and quinoxaline derivatives: search for anticancer agent” (Eur J Med Chem, 2011)
